Measurements published in ChEMBL document CHEMBL1938288, “Discovery, synthesis, and pharmacological evaluation of spiropiperidine hydroxamic acid based derivatives as structurally novel histone deacetylase (HDAC) inhibitors” (J Med Chem, 2011).
Calls of active or inactive are those of the source. The rule behind the calls is not given here.

Legend:
Mus musculus [1] = test: Toxicity in human HCT116 cells xenografted CD1 nude mouse assessed as signs of toxicity at 35 to 150 mg/kg, po administered for 5 days/week for 17 days; format: organism-based, HCT-116; design: dose 35-150 mg/kg, route oral; details: in vivo
[2] = target: T1, Histone deacetylase (Homo sapiens) (UniProt Q13547+O15379+Q9UBN7+Q92769+Q9UQL6+Q8WUI4+Q9BY41+Q96DB2+P56524+Q9UKV0+Q969S8); details: HCT-116, 100 uM
[3] = AUC (0 to infinity) in CD1 mouse at 15 mg/kg, po; format: ADME, organism-based; design: time infinity, dose 15 mg/kg, route oral; details: plasma
Method in brief: (§1)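 Single dose to male CD-1 mice, either iv at 5 mg/kg or oral at 15 mg/kg. Plasma pharmacokinetic parameters were calculated from these dosings.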

[4] = Oral bioavailability in CD1 mouse at 15 mg/kg; format: ADME, organism-based; details: in vivo; method in brief: as §1
[5] = Tmax in CD1 mouse at 5 mg/kg, iv and 15 mg/kg, po; format: ADME, organism-based; details: in vivo; method in brief: as §1
HCT-116 [6] = test: Cell cycle arrest in human HCT116 cells assessed as decrease in S phase cells at 0.3 uM after 24 hrs by flow cytometry; format: functional, cell-based
Method in brief: (§2)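 HCT-116 cells treated for 24 h at several concentrations. Harvested, fixed in 70% ethanol at -20 °C, RNase treated (1 mg/mL), stained with propidium iodide. DNA content measured by flow cytometry to give phase distribution, including the subG1 population.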

[7] = target: T2, Protein deacetylase HDAC6 (Homo sapiens, UniProt Q9UBN7); test: Inhibition of HDAC6 using carboxyfluorescein-labeled peptide as substrate after 17 hrs by fluorescence assay
T2 sequence (Q9UBN7 whole entry): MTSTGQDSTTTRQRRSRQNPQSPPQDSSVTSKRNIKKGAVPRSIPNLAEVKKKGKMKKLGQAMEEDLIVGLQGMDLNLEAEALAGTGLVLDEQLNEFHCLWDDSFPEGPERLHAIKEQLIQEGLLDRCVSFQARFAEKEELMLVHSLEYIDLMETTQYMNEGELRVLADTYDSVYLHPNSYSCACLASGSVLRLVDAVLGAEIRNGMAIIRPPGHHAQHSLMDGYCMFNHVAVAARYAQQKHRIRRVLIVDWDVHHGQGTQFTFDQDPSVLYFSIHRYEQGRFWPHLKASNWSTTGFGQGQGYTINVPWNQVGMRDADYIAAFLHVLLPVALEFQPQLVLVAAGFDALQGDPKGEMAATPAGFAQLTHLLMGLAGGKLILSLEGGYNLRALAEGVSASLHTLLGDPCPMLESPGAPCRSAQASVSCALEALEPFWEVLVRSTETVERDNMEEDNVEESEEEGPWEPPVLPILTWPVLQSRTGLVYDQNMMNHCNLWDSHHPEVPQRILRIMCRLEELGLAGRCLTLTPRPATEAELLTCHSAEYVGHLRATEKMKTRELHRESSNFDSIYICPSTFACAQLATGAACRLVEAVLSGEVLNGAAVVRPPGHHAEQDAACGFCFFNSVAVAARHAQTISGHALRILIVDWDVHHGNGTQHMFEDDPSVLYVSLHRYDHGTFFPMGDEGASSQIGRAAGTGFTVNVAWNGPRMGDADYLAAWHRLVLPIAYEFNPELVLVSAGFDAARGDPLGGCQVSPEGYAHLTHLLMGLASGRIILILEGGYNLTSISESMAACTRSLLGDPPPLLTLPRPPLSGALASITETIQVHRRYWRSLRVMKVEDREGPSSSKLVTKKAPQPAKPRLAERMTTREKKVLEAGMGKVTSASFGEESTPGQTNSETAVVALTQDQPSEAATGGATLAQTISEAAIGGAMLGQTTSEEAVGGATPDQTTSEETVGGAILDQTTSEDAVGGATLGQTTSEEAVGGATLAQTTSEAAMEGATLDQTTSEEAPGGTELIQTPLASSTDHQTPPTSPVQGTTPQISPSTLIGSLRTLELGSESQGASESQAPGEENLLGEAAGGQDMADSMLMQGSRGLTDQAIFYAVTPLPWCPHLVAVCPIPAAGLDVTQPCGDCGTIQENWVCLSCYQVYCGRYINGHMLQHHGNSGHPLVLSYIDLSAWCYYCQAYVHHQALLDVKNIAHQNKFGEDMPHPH
Method in brief: (§3)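 Purified HDAC isoforms incubated with compound and 1 μM carboxyfluorescein-labelled peptide for 17 h at 25 °C. Reaction stopped with HEPES/0.08% SDS. Substrate and product separated electrophoretically and read by fluorescence. Run in duplicate. IC50 from 12-point curves by nonlinear regression.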

HCT-116 [8] = test: Cell cycle arrest in human HCT116 cells assessed as decrease in G2/M phase cells at 0.3 uM after 24 hrs by flow cytometry; format: functional, cell-based; method in brief: as §2
HCT-116 [9] = test: Cell cycle arrest in human HCT116 cells assessed as accumulation at G2M phase at 1 to 3 uM after 24 hrs by flow cytometry; format: functional, cell-based; method in brief: as §2
[10] = Tmax in mouse; format: ADME, organism-based; details: in vivo
Mus musculus [11] = species: Mus musculus; test: Hepatic blood flow in mouse; format: ADME, organism-based, Liver
[12] = Plasma clearance in CD1 mouse at 5 mg/kg, iv and 15 mg/kg, po; format: ADME, organism-based; method in brief: as §1
[13] = target: T1, Histone deacetylase (Homo sapiens); details: HCT-116, 0.001 to 10 uM
HCT-116 [14] = test: Antitumor activity against human HCT116 cells xenografted in po dosed CD1 nude mouse assessed as reduced tumor volume administered for 5 days/week for 17 days; format: functional, organism-based
Method in brief: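 Female CD-1 nude mice bearing subcutaneous flank HCT-116 tumours (5 × 10⁶ cells injected). Dosing began at about 100 mm³ tumour volume. Given orally at 35–150 mg/kg in water with 5% DMSO and 9.5% encapsin, 5 days/week for 17 days. Tumour volume tracked against vehicle controls. T/C = mean relative tumour volume treated / control.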

[15] = Elimination half life in CD1 mouse at 5 mg/kg, iv and 15 mg/kg, po; format: ADME, organism-based; details: in vivo, read-out: beta t1/2 (converted); method in brief: as §1
HCT-116 [16] = test: Cell cycle arrest in human HCT116 cells assessed as accumulation at G0/G1 phase at 1 to 3 uM after 24 hrs by flow cytometry; format: functional, cell-based; details: in the assay text read “G2/M phase” for “G0/G1 phase”; method in brief: as §2
Histone deacetylase 1 = Histone deacetylase 1 (Homo sapiens, UniProt Q13547); test: Inhibition of HDAC1 using carboxyfluorescein-labeled peptide as substrate after 17 hrs by fluorescence assay; method in brief: as §3
[17] = Cmax in CD1 mouse at 5 mg/kg, iv; format: ADME, organism-based; design: dose 5 mg/kg, route intravenous; details: in vivo; method in brief: as §1

Chain of Histone deacetylase 1 (Q13547 whole entry): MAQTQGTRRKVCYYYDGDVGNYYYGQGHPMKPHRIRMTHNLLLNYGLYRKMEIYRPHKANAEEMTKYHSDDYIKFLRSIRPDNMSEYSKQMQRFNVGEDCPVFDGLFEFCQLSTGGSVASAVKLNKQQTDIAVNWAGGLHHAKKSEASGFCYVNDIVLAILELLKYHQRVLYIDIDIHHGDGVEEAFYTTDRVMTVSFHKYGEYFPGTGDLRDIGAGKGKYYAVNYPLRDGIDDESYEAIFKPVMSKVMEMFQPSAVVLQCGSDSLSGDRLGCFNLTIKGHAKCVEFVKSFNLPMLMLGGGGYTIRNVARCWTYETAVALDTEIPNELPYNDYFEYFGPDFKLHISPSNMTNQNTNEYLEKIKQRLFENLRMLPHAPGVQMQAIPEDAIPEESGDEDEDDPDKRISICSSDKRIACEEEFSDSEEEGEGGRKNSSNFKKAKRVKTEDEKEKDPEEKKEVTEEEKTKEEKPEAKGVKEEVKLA

inhibition [2]: Active
AUC(0-inf) [3]: 800 ng·h/mL
bioavailability [4]: 31.5%
Tmax [5]: 15 min
IC50 [7]: 25.7 nM
Tmax [10]: 15 min
QH (Mus musculus [11]): 5.4 L/h/kg
clearance [12]: 98 mL/min/kg
inhibition [13]: tde
half-life [15]: 504 min
IC50 (Histone deacetylase 1): 93.8 nM
Cmax [17]: 12.5 µM
SMILES: O=C(/C=C/c1ccc2c(c1)C(=O)CC1(CCN(Cc3ccccc3)CC1)O2)NO
Activity (Mus musculus [1]): Non-toxic
Activity (HCT-116 [6]): Active
Activity (HCT-116 [8]): Active
Activity (HCT-116 [9]): Active
Activity (HCT-116 [14]): Dose-dependent effect
Activity (HCT-116 [16]): Active
